The source made the active and inactive calls. The rule behind the calls is not given here.
Columns and labels:
HeLa = test: Antiproliferative activity against human HeLa cells assessed as reduction in cell growth incubated for 72 hrs by MTT assay; assay type: functional, cell-based
A549 = test: Antiproliferative activity against human A549 cells assessed as reduction in cell growth incubated for 72 hrs by MTT assay; assay type: functional, cell-based; conditions: A549, 72 h
SGC-7901 [1] = test: Antiproliferative activity against human SGC7901 cells assessed as reduction in cell growth incubated for 72 hrs by MTT assay; assay type: functional, cell-based; conditions: SGC-7901, 72 h
SGC-7901 [2] = test: Induction of morphological changes in human SGC7901 cells assessed as formation of multinucleated cells at 36 nM incubated for 24 hrs by immunofluorescence assay; assay type: functional, cell-based
Procedure, shortened: (§1)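 SGC-7901 cells were exposed to compound at 26 or 36 nM for 24 h, then immunostained. Microtubules and unassembled tubulin were stained green and nuclei blue. Microtubule network and cell morphology were examined by fluorescence imaging.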

SGC-7901 [3] = test: Induction of morphological changes in human SGC7901 cells assessed as cell rounding at 36 nM incubated for 24 hrs by immunofluorescence assay; assay type: functional, cell-based; procedure, shortened: as §1
Tubulin (Sus scrofa) [4] = molecular target: T1, Tubulin (Sus scrofa) (UniProt P02554+P02550); test: Inhibition of porcine brain tubulin polymerization at 10 uM measured at 1 min intervals for 80 mins by fluorimetry
T1 sequence (P02550 whole entry, looked up): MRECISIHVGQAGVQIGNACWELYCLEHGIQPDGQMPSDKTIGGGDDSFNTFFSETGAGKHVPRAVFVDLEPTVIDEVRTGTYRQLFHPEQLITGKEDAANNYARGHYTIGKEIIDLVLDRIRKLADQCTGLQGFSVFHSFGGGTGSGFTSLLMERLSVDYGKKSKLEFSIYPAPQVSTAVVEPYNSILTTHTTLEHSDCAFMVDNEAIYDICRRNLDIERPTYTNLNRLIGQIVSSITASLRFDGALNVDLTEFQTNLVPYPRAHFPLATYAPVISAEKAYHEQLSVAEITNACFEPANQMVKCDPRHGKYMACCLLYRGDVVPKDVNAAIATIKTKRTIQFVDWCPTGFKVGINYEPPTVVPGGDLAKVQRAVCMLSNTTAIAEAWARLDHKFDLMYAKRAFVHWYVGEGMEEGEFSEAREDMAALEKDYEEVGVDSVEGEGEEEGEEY
T1 sequence (P02554 whole entry, looked up): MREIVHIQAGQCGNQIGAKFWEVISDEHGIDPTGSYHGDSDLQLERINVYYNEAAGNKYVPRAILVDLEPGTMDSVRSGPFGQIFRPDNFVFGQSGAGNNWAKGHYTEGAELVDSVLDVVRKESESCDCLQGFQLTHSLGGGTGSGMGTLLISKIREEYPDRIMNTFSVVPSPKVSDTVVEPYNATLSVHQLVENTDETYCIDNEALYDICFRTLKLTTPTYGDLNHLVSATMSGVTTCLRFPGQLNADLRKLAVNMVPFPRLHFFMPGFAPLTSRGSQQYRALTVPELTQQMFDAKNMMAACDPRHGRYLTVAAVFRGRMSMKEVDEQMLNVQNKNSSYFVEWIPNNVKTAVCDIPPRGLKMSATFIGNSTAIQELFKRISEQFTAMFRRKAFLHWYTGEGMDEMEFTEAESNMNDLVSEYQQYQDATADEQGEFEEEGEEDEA

SGC-7901 [5] = test: Cell cycle arrest in human SGC7901 cells assessed as increase of G2/M cell population at 36 nM incubated for 0 to 72 hrs by flow cytometry analysis; assay type: functional, cell-based
SGC-7901 [6] = test: Cell cycle arrest in human SGC7901 cells assessed as decrease of G1 cell population at 36 nM incubated for 0 to 72 hrs by flow cytometry analysis; assay type: functional, cell-based
SGC-7901 [7] = test: Induction of morphological changes in human SGC7901 cells assessed as destruction of cytoskeleton at 36 nM incubated for 24 hrs by immunofluorescence assay; assay type: functional, cell-based; procedure, shortened: as §1
SGC-7901 [8] = test: Induction of multinucleated cell formation in human SGC7901 cells at 36 nM incubated for 0 to 72 hrs by flow cytometry analysis; assay type: functional, cell-based
L929 = test: Cytotoxicity against mouse L929 cells assessed as reduction in cell growth incubated for 72 hrs by MTT assay; assay type: cell-based; conditions: L929, 72 h
SGC-7901 [9] = test: Cell cycle arrest in human SGC7901 cells assessed as accumulation of G2/M cell population at 26 nM incubated for 12 hrs by flow cytometry analysis (reference value: 24.47%); assay type: functional
Tubulin (Sus scrofa) [10] = molecular target: T1, Tubulin (Sus scrofa); test: Inhibition of porcine brain tubulin polymerization measured at 1 min intervals for 80 mins by fluorimetry
SGC-7901 [11] = test: Induction of morphological changes in human SGC7901 cells assessed as destruction of cytoskeleton at 26 nM incubated for 24 hrs by immunofluorescence assay; assay type: functional, cell-based; procedure, shortened: as §1
SGC-7901 [12] = test: Induction of morphological changes in human SGC7901 cells assessed as formation of multinucleated cells at 26 nM incubated for 24 hrs by immunofluorescence assay; assay type: functional, cell-based; procedure, shortened: as §1
Tubulin (Sus scrofa) [13] = molecular target: T1, Tubulin (Sus scrofa); test: Inhibition of porcine brain tubulin polymerization at 12.5 to 100 uM measured at 1 min intervals for 80 mins by fluorimetry
SGC-7901 [14] = test: Induction of morphological changes in human SGC7901 cells assessed as cell rounding at 26 nM incubated for 24 hrs by immunofluorescence assay; assay type: functional, cell-based; procedure, shortened: as §1

SMILES	IC50 (HeLa) [µM]	IC50 (A549) [µM]	IC50 (SGC-7901 [1]) [µM]	other results
CNc1cc(F)ccc1-c1cnc2[nH]nc(-c3cc(OC)c(OC)c(OC)c3)c2c1	1.67	4.27	3.76	–
COc1ccc(-c2cnc3[nH]nc(-c4cc(OC)c(OC)c(OC)c4)c3c2)c(N)c1	1.44	5.36	3.73	–
COc1cc(-c2n[nH]c3ncc(-c4ccc(Br)cc4N)cc23)cc(OC)c1OC	2.61	8.47	5.52	–
COc1cc(-c2n[nH]c3ncc(-c4ccccc4N)cc23)cc(OC)c1OC	2.55	1.42	4.37	–
COc1ccc(-c2n[nH]c3ncc(-c4ccc(C)cc4)cc23)cc1	> 30	> 30	> 30	–
COc1ccc(-c2n[nH]c3ncc(-c4ccc(C)cc4N)cc23)cc1OC	> 30	> 30	> 30	–
CNc1cc(C)ccc1-c1cnc2[nH]nc(-c3cc(OC)c(OC)c(OC)c3)c2c1	3.84	9.25	6.31	–
COc1ccc(N)c(-c2cnc3[nH]nc(-c4cc(OC)c(OC)c(OC)c4)c3c2)c1	4.93	10.2	9.51	–
COc1ccc(-c2n[nH]c3ncc(-c4ccc(C)cc4N)cc23)cc1	> 30	> 30	> 30	–
COc1ccc(-c2n[nH]c3ncc(-c4ccc(C)cc4)cc23)cc1OC	> 30	> 30	> 30	–
COc1cc(-c2n[nH]c3ncc(-c4ccc(F)cc4)cc23)cc(OC)c1OC	0.89	> 30	2.31	–
COc1cc(-c2n[nH]c3ncc(-c4ccc(Br)cc4)cc23)cc(OC)c1OC	10.9	17.4	20.2	–
CNc1cc(Cl)ccc1-c1cnc2[nH]nc(-c3cc(OC)c(OC)c(OC)c3)c2c1	6.49	14	8.48	–

Continued, in another order:

IC50 (HeLa) [µM]	IC50 (A549) [µM]	IC50 (SGC-7901 [1]) [µM]	SMILES	other results
0.081	1.31	0.4	COc1cc(-c2n[nH]c3ncc(-c4ccc(F)cc4N)cc23)cc(OC)c1OC	–
0.086	> 30	0.051	COc1cc(-c2n[nH]c3ncc(-c4cccc(C)c4)cc23)cc(OC)c1OC	–
0.16	7.83	0.23	COc1cc(-c2n[nH]c3ncc(-c4ccc(C)cc4N)cc23)cc(OC)c1OC	–
0.46	7.66	1.91	COc1cccc(-c2cnc3[nH]nc(-c4cc(OC)c(OC)c(OC)c4)c3c2)c1	–
0.87	14.6	4.82	COc1cc(-c2n[nH]c3ncc(-c4ccc(Cl)cc4)cc23)cc(OC)c1OC	–
0.28	> 30	0.13	COc1ccc(-c2cnc3[nH]nc(-c4cc(OC)c(OC)c(OC)c4)c3c2)cc1	–
0.057	0.65	0.037	COc1cc(-c2n[nH]c3ncc(-c4ccccc4)cc23)cc(OC)c1OC	–
0.024	–	0.018	COc1cc(C(=O)c2csc(-c3ccccc3)n2)cc(OC)c1OC	Activity (SGC-7901 [2]): Active; Activity (SGC-7901 [3]): Active; inhibition (Tubulin (Sus scrofa) [4]): Active; Activity (SGC-7901 [5]): Active; Activity (SGC-7901 [6]): Active; Activity (SGC-7901 [7]): Active; Activity (SGC-7901 [8]): Active; IC50 (L929): 25.8 µM
0.045	0.082	0.013	COc1cc(-c2n[nH]c3ncc(-c4ccc(C)cc4)cc23)cc(OC)c1OC	Activity (SGC-7901 [9]): 59.62%; inhibition (Tubulin (Sus scrofa) [10]): Dose-dependent effect; Activity (SGC-7901 [11]): Active; Activity (SGC-7901 [12]): Active; inhibition (Tubulin (Sus scrofa) [13]): Active; IC50 (L929): 37.5 µM; Activity (SGC-7901 [14]): Active
0.38	4.43	0.62	COc1cc(-c2n[nH]c3ncc(-c4cc(C)ccc4N)cc23)cc(OC)c1OC	–
0.36	3.24	0.58	COc1cc(-c2n[nH]c3ncc(-c4ccc(Cl)cc4N)cc23)cc(OC)c1OC	–

Reference: ChEMBL document CHEMBL4390664, “3,5-Diaryl-1H-pyrazolo[3,4-b]pyridines as potent tubulin polymerization inhibitors: Rational design, synthesis and biological evaluation” (Eur J Med Chem, 2019)
